Columns and labels:
Cannabinoid receptor 1 [1] = target: T1, Cannabinoid receptor 1 (Homo sapiens, UniProt P21554); assay: Displacement of [3H]-CP55940 from human CB1 receptor expressed in CHO-K1 cells after 1 hr by liquid scintillation spectrometry; assay type: cell-based
Homo sapiens = species on record: Homo sapiens; assay: Selectivity ratio of Ki for human CB2 receptor to Ki for human CB1 receptor
In short: (§1)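 Membranes from CHO-K1 cells over-expressing CB1 or CB2 used for [3H]CP55940 displacement, giving Ki at each receptor. Selectivity taken as the comparison of the CB2 and CB1 Ki values.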

Cannabinoid receptor 2 = Cannabinoid receptor 2 (Homo sapiens, UniProt P34972); assay: Displacement of [3H]-CP55940 from human CB2 receptor expressed in CHO-K1 cells after 1 hr by liquid scintillation spectrometry; assay type: cell-based; in short: as §1
Cannabinoid receptor 1 [2] = target: T1, Cannabinoid receptor 1; assay: Antagonist activity at human CB1 receptor transfected in CHO-K1 cells co-expressing G-alpha-q16 protein assessed as inhibition of G-alpha-q16 protein-mediated intracellular calcium mobilization; assay type: functional, cell-based
Cannabinoid receptor 1 [3] = target: T1, Cannabinoid receptor 1; assay: Displacement of [3H]-SR141716A from human CB1 receptor expressed in CHO-K1 cells after 1 hr by liquid scintillation counting; assay type: cell-based
MDCK = assay: Permeability from apical to basolateral side of MDR1 transfected MDCK cells at 3.16 uM after 1 hr by LC/MS analysis; assay type: ADME, cell-based, Canis lupus familiaris; conditions: dog
In short: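 MDCK-mdr1 cells grown on filters for 4 days to confluence. Compound added apically at 3.16 μM, incubated 1 hr at 37°C. Apical-to-basal transport quantified by mass spectrometry in MRM mode, tuned per compound by infusion.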

T1 sequence (P21554 whole entry): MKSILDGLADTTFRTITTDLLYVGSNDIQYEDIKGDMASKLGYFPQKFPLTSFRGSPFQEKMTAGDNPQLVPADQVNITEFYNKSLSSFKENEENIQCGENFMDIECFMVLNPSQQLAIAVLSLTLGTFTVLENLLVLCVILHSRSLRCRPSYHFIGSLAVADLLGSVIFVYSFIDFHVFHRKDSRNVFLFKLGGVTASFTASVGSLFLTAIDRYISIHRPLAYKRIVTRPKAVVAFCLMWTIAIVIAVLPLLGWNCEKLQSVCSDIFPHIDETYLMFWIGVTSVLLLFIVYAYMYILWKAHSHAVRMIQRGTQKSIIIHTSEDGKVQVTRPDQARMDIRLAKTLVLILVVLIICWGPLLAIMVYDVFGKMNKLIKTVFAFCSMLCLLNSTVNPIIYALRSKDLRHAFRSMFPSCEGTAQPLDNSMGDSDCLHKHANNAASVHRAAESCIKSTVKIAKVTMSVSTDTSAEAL
Cannabinoid receptor 2, sequence (P34972 whole entry): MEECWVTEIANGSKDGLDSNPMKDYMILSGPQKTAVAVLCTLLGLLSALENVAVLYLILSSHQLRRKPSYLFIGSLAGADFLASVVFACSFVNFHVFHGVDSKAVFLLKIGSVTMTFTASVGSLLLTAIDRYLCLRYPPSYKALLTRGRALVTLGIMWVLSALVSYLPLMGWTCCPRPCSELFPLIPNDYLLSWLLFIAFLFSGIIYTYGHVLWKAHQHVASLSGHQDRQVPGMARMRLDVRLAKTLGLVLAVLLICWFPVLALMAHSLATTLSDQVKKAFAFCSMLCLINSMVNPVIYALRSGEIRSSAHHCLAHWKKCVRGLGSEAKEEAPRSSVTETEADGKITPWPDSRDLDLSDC

Compound	Ki (Cannabinoid receptor 1 [1]) [µM]	Ratio Ki (Homo sapiens)	Ki (Cannabinoid receptor 2) [µM]	Ke (Cannabinoid receptor 1 [2]) [µM]	Ki (Cannabinoid receptor 1 [3]) [µM]	permeability (MDCK) [%]
Cc1c(C(=O)NCCCCCCCNS(N)(=O)=O)nn(-c2ccc(Cl)cc2Cl)c1-c1ccc(Cl)cc1	0.049	21	1.01	0.304	0.02	–
Cc1c(C(=O)NCCCCCCCNS(C)(=O)=O)nn(-c2ccc(Cl)cc2Cl)c1-c1ccc(Cl)cc1	–	–	0.78	–	–	–
Cc1c(C(=O)NCc2ccc(CNS(C)(=O)=O)cc2)nn(-c2ccc(Cl)cc2Cl)c1-c1ccc(Cl)cc1	–	–	–	2.93	–	–
Cc1c(C(=O)NCc2cccc(CNS(N)(=O)=O)c2)nn(-c2ccc(Cl)cc2Cl)c1-c1ccc(Cl)cc1	–	–	–	4.2	–	–
Cc1c(C(=O)NCC2CCC(CNS(C)(=O)=O)CC2)nn(-c2ccc(Cl)cc2Cl)c1-c1ccc(Cl)cc1 (mixture of isomers)	0.055	–	0.9	–	0.011	–
Cc1c(C(=O)NCC2CCC(CNS(N)(=O)=O)CC2)nn(-c2ccc(Cl)cc2Cl)c1-c1ccc(Cl)cc1 (mixture of isomers)	–	–	2.31	–	–	–
Cc1c(C(=O)Nc2cc[n+]([O-])cc2)nn(-c2ccc(Cl)cc2Cl)c1-c1ccc(Cl)cc1	0.294	15	4.52	1.39	0.061	–
Cc1c(C(=O)NCc2cccc(CNS(C)(=O)=O)c2)nn(-c2ccc(Cl)cc2Cl)c1-c1ccc(Cl)cc1	–	–	–	2.83	–	–
Cc1c(C(=O)NCCCN(C)CCCNS(C)(=O)=O)nn(-c2ccc(Cl)cc2Cl)c1-c1ccc(Cl)cc1	–	–	–	5.34	–	–
Cc1c(C(=O)NCc2ccc(CNS(N)(=O)=O)cc2)nn(-c2ccc(Cl)cc2Cl)c1-c1ccc(Cl)cc1	–	–	–	0.376	–	–
Cc1c(C(=O)Nc2ccc(C)[n+](C)c2)nn(-c2ccc(Cl)cc2Cl)c1-c1ccc(Cl)cc1	1.7	1.3	2.27	–	0.786	–
Cc1c(C(=O)NC[C@H]2CC[C@@H](CNS(N)(=O)=O)CC2)nn(-c2ccc(Cl)cc2Cl)c1-c1ccc(Cl)cc1	–	–	1.79	–	–	< 1
Cc1c(C(=O)Nc2ccncc2)nn(-c2ccc(Cl)cc2Cl)c1-c1ccc(Cl)cc1	0.056	31	1.74	–	0.013	–
Cc1c(C(=O)NC[C@H]2CC[C@@H](CNS(C)(=O)=O)CC2)nn(-c2ccc(Cl)cc2Cl)c1-c1ccc(Cl)cc1	0.036	–	0.96	–	0.008	< 1
Cc1ccc(NC(=O)c2nn(-c3ccc(Cl)cc3Cl)c(-c3ccc(Cl)cc3)c2C)cn1	0.102	39	4.01	–	0.026	–
